# From ChEMBL document CHEMBL4627284, “Pyrimethamine conjugated histone deacetylase inhibitors: Design, synthesis and evidence for triple negative breast cancer selective cytotoxicity” (Bioorg Med Chem, 2020)
# Activity calls are given as the source filed them. No cut-off for these calls is given here.
# Legend:
# Histone deacetylase 1 [1] = target: T1, Histone deacetylase 1 (Homo sapiens, UniProt Q13547); assay: Inhibition of human recombinant HDAC1 using fluorogenic HDAC substrate preincubated for 30 mins followed by substrate addition and measured after 15 mins by fluorogenic assay
# Histone deacetylase 8 = target: T2, Histone deacetylase 8 (Homo sapiens, UniProt Q9BY41); assay: Inhibition of human recombinant HDAC8 using fluorogenic HDAC substrate class 2A preincubated for 30 mins followed by substrate addition and measured after 15 mins by fluorogenic assay
# T2 sequence (Q9BY41 whole entry): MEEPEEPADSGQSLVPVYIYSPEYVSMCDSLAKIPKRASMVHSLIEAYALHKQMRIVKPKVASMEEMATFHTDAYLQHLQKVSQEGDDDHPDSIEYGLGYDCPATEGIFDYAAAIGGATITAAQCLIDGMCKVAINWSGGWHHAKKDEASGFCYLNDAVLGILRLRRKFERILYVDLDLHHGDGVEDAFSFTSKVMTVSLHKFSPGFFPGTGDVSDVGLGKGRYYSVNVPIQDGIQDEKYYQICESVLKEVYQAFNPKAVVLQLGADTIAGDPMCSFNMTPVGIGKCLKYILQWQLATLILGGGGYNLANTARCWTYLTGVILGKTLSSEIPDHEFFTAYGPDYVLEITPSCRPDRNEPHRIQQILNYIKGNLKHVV
# [2] = target: T3, Protein deacetylase HDAC6 (Homo sapiens, UniProt Q9UBN7); assay: Inhibition of human recombinant HDAC6 using fluorogenic HDAC substrate 3 preincubated for 30 mins followed by substrate addition and measured after 15 mins by fluorogenic assay
# T3 sequence (Q9UBN7 whole entry): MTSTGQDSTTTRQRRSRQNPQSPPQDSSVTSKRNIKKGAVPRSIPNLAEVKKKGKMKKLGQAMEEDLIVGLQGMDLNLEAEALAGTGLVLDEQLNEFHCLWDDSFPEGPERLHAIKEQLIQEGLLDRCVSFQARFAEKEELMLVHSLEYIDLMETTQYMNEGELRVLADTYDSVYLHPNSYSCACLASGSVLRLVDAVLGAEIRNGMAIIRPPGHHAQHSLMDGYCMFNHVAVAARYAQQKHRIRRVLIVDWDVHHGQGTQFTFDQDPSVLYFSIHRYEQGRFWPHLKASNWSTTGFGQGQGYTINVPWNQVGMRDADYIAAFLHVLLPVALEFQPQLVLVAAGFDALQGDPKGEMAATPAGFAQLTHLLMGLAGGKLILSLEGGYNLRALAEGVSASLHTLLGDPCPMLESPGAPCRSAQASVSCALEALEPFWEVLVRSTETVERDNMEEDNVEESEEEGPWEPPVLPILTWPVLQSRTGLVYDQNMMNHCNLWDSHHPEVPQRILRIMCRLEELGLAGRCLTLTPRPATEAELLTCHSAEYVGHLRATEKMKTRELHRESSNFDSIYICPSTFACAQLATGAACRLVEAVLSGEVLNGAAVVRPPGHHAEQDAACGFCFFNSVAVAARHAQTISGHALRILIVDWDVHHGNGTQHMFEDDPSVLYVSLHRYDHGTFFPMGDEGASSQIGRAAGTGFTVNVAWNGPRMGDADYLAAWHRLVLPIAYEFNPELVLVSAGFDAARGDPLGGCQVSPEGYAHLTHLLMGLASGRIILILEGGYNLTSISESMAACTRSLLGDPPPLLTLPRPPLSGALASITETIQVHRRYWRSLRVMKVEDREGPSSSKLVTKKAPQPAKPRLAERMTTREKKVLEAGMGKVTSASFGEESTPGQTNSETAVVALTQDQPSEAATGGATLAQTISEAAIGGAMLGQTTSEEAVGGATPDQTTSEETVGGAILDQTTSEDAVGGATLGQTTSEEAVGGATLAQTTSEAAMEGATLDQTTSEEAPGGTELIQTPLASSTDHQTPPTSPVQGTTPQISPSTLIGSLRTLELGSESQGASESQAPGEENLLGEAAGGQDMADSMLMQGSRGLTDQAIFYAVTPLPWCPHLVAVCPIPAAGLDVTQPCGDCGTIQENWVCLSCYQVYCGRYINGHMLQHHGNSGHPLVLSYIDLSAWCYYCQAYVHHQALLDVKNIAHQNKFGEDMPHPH
# [3] = target: Signal transducer and activator of transcription 3 (Homo sapiens) (UniProt P40763); assay: Inhibition of STAT3 in human MDA-MB-231 cells assessed as change in Bcl-2 expression at 0.8 to 1.6 uM after 24 hrs by western blot analysis; type: cell-based
# In short: (§1)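 MDA-MB-231 cells, 1*10⁶ per well, were grown in DMEM for 24 h, serum-starved for 24 h, then treated for 24 h from DMSO solutions (final DMSO 0.1%; DMSO control). Cells were lysed in RIPA with protease and phosphatase inhibitors and protein equalized by BCA. 20-40 µg was run on 4-20% gels and transferred to PVDF, which was blocked in 5% BSA. Primary antibodies were applied overnight and secondary for 1 h, and band intensities were quantified by infrared imaging.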
# MDA-MB-231 [4] = assay: Cell cycle arrest in human MDA-MB-231 cells assessed as accumulation of cells at G2 phase at 5 uM incubated for 48 hrs RNase/PI staining based flow cytometry assay (reference value: 17.4 %); type: functional
# In short: (§2)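 MDA-MB-231 cells, 5*10⁶ per 10 cm plate, were grown in DMEM for 24 h and then dosed for 48 h from DMSO stocks (final DMSO 0.1%; DMSO as control). Cells were trypsinized, washed twice in cold PBS and fixed in 70% ethanol overnight at -20°C. They were treated with 200 ug/mL RNase for 30 min, stained with 50 ug/mL PI at RT for 30 min, and DNA content was read by flow cytometry.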
# MDA-MB-231 [5] = assay: Cell cycle arrest in human MDA-MB-231 cells assessed as accumulation of cells at G1 phase at 5 uM incubated for 48 hrs RNase/PI staining based flow cytometry assay (reference value: 64.3 %); type: functional; in short: as §2
# [6] = target: Signal transducer and activator of transcription 3 (Homo sapiens) (UniProt P40763); assay: Inhibition of STAT3 in human MDA-MB-231 cells assessed as upregulation of p-p38 expression after 24 hrs by western blot analysis; type: cell-based; in short: as §1
# [7] = target: Signal transducer and activator of transcription 3 (Homo sapiens) (UniProt P40763); assay: Inhibition of STAT3 in human MDA-MB-231 cells assessed as slight down regulation of pSTAT3 expression at 50 to 100 uM after 24 hrs by western blot analysis; type: cell-based; in short: as §1
# [8] = target: Signal transducer and activator of transcription 3 (Homo sapiens) (UniProt P40763); assay: Inhibition of STAT3 in human MDA-MB-231 cells assessed as downregulation of cyclinD1 expression at 5 to 25 uM after 24 hrs by western blot analysis; type: cell-based; in short: as §1
# [9] = target: Signal transducer and activator of transcription 3 (Homo sapiens) (UniProt P40763); assay: Inhibition of STAT3 in human MDA-MB-231 cells assessed as downregulation of Bcl-xL expression after 24 hrs by western blot analysis; type: cell-based; in short: as §1
# MDA-MB-231 [10] = assay: cells; type: functional, cell-based; conditions: Homo sapiens, MDA-MB-231, 72 h
# MCF7 = assay: cells; type: functional, cell-based; conditions: Homo sapiens, MCF7, 72 h
# Vero = assay: cells; conditions: Chlorocebus sabaeus, 72 h
# A549 = assay: cells; type: functional, cell-based; conditions: Homo sapiens, A549, 72 h
# [11] = target: Signal transducer and activator of transcription 3 (Homo sapiens) (UniProt P40763); assay: Inhibition of STAT3 in human MDA-MB-231 cells assessed as effect on pSTAT3 expression at 50 to 100 uM after 24 hrs by western blot analysis; type: cell-based; in short: as §1
# [12] = target: Signal transducer and activator of transcription 3 (Homo sapiens) (UniProt P40763); assay: Inhibition of STAT3 in human MDA-MB-231 cells assessed as upregulation of Bcl-xLexpression after 24 hrs by western blot analysis; type: cell-based; in short: as §1
# [13] = target: T4, Protein deacetylase HDAC6 (Homo sapiens) (UniProt Q9UBN7); assay: Inhibition of HDAC6 in human MDA-MB-231 cells assessed as accumulation of acetylated tubulin at 50 to 100 uM by western blot analysis; type: cell-based
# T4 sequence (whole entry): T3 sequence (Q9UBN7 whole entry)
# In short: (§3)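 MDA-MB-231 cells were grown in DMEM for 24 h, serum-starved for 24 h, then treated for 4 h (DMSO control). Lysates were made in RIPA with protease and phosphatase inhibitors and normalized by BCA. 20-40 µg was run on 4-20% gels and transferred to PVDF, which was blocked in 5% BSA. Membranes were probed overnight for acetyl-α-tubulin or acetyl-H4, then with secondary for 1 h, and bands were quantified by infrared imaging.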
# [14] = target: Signal transducer and activator of transcription 3 (Homo sapiens) (UniProt P40763); assay: Inhibition of STAT3 in human MDA-MB-231 cells assessed as downregulation of cyclinD1 expression at 100 to 200 uM after 24 hrs by western blot analysis; type: cell-based; in short: as §1
# Histone deacetylase 1 [15] = target: T1, Histone deacetylase 1; assay: Inhibition of HDAC1 in human MDA-MB-231 cells assessed as accumulation of acetylated H4 at 50 to 100 uM by western blot analysis; type: cell-based; in short: as §3
# MDA-MB-231 [16] = assay: Cell cycle arrest in human MDA-MB-231 cells assessed as accumulation of cells at G2 phase at 15 uM incubated for 48 hrs RNase/PI staining based flow cytometry assay; type: functional; in short: as §2
# MDA-MB-231 [17] = assay: Cell cycle arrest in human MDA-MB-231 cells assessed as accumulation of cells at S phase at 12.5 uM incubated for 48 hrs RNase/PI staining based flow cytometry assay (reference value: […] %); type: functional; in short: as §2
# MDA-MB-231 [18] = assay: Cell cycle arrest in human MDA-MB-231 cells assessed as accumulation of cells at S phase at 25 uM incubated for 48 hrs RNase/PI staining based flow cytometry assay (reference value: 11.5 %); type: functional; in short: as §2
# [19] = target: Signal transducer and activator of transcription 3 (Homo sapiens) (UniProt P40763); assay: Inhibition of STAT3 in human MDA-MB-231 cells assessed as downregulation of cyclinD1 expression at 2.5 to 5 uM after 24 hrs by western blot analysis; type: cell-based; in short: as §1
# [20] = target: Signal transducer and activator of transcription 3 (Homo sapiens) (UniProt P40763); assay: Inhibition of STAT3 in human MDA-MB-231 cells assessed as effect on pSTAT3 expression at 5 to 25 uM after 24 hrs by western blot analysis; type: cell-based; in short: as §1
# MDA-MB-231 [21] = assay: Cell cycle arrest in human MDA-MB-231 cells assessed as accumulation of cells at G2 phase at 12.5 uM incubated for 48 hrs by flow cytometry (reference value: […] %)
# Histone deacetylase 1 [22] = target: T1, Histone deacetylase 1; assay: Inhibition of HDAC1 in human MDA-MB-231 cells assessed as accumulation of acetylated H4 at 12.5 to 50 uM by western blot analysis; type: cell-based; in short: as §3
# [23] = target: Signal transducer and activator of transcription 3 (Homo sapiens) (UniProt P40763); assay: Inhibition of STAT3 in human MDA-MB-231 cells assessed as slight downregulation of Bcl-2 expression at 5 to 25 uM after 24 hrs by western blot analysis; type: cell-based; in short: as §1
# MDA-MB-231 [24] = assay: Cell cycle arrest in human MDA-MB-231 cells assessed as accumulation of cells at G2 phase at 25 uM incubated for 48 hrs RNase/PI staining based flow cytometry assay (reference value: 17.4 %); type: functional; in short: as §2
# [25] = target: T4, Protein deacetylase HDAC6 (Homo sapiens); assay: Inhibition of HDAC6 in human MDA-MB-231 cells assessed as accumulation of acetylated tubulin at 12.5 to 50 uM by western blot analysis; type: cell-based; in short: as §3
# MDA-MB-231 [26] = assay: Cell cycle arrest in human MDA-MB-231 cells assessed as accumulation of cells at G1 phase at 25 uM incubated for 48 hrs RNase/PI staining based flow cytometry assay (reference value: 64.3 %); type: functional; in short: as §2
# MDA-MB-231 [27] = assay: Cell cycle arrest in human MDA-MB-231 cells assessed as accumulation of cells at G2 phase at 12.5 uM incubated for 48 hrs RNase/PI staining based flow cytometry assay (reference value: 17.4 %); type: functional; in short: as §2
# T1 sequence (Q13547 whole entry): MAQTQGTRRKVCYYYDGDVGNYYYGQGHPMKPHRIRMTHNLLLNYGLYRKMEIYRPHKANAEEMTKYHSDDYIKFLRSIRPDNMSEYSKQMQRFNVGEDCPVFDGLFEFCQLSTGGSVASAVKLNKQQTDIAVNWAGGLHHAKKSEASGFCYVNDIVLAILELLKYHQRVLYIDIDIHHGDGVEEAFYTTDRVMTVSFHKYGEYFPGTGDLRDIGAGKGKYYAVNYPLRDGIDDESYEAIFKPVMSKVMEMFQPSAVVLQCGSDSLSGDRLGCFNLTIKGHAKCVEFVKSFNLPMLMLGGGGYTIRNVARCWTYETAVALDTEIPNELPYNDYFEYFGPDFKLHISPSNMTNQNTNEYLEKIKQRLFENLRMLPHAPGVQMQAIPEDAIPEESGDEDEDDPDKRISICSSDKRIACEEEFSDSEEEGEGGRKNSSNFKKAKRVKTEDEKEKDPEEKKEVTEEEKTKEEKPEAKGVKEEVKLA
# Sequence of Signal transducer and activator of transcription 3 (Homo sapiens) (P40763 whole entry): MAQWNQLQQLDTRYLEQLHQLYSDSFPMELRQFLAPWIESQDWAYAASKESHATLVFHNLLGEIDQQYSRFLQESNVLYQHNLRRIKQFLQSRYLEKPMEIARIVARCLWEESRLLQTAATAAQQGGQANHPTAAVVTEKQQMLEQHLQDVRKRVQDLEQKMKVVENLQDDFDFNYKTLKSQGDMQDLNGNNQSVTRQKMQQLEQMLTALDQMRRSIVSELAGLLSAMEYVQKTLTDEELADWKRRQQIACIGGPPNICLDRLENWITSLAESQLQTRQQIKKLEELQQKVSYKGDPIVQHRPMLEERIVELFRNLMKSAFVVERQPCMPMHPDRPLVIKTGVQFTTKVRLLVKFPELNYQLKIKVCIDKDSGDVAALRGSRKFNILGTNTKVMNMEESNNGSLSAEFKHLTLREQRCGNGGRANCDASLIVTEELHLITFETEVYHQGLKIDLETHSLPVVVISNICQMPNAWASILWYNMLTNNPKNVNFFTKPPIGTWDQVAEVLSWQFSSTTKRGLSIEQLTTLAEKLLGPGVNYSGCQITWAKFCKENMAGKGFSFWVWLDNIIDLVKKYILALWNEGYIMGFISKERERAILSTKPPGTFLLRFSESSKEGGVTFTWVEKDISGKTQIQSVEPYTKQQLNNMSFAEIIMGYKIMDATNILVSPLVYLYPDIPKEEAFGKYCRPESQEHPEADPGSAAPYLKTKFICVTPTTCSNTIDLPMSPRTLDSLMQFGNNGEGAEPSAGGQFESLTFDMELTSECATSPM
SMILES,IC50 (Histone deacetylase 1 [1]) [µM],IC50 (Histone deacetylase 8) [µM],IC50 [2] [µM],inhibition [6],IC50 (MDA-MB-231 [10]) [µM],IC50 (MCF7) [µM],IC50 (Vero) [µM],IC50 (A549) [µM],other results
CCc1nc(N)nc(N)c1-c1ccc(/C=C/C(=O)NO)cc1,2.2,1.8,0.4,,,,,,
O=C(CCCCCCC(=O)Nc1ccccc1)NO [VORINOSTAT],,,,Dose-dependent effect,,,,,inhibition [3]: inactive; Activity (MDA-MB-231 [4]): 65.1%; Activity (MDA-MB-231 [5]): 18.2%; inhibition [7]: Active; inhibition [8]: Active; inhibition [9]: Dose-dependent effect
CCc1nc(N)nc(N)c1-c1ccc(-c2cn(CCCCCC(=O)NO)nn2)cc1,0.26,2.8,0.046,,38.4,,,,
CCc1nc(N)nc(N)c1-c1ccc(-c2ccc(/C=C/C(=O)NO)cc2)cc1,3.7,,0.073,,5.43,9.3,6.9,10,
CCc1nc(N)nc(N)c1-c1ccc(Cl)cc1 [PYRIMETHAMINE],,,,Dose-dependent effect,238,453,,,inhibition [11]: inactive; inhibition [12]: Active; inhibition [13]: inactive; inhibition [14]: Active; inhibition (Histone deacetylase 1 [15]): inactive
CCOC(=O)CCCCCCCn1cc(-c2ccc(-c3c(N)nc(N)nc3CC)cc2)nn1,,,,,94.9,96.6,113,114,
CCc1nc(N)nc(N)c1-c1ccc(-c2cn(CCCCCCC(=O)NO)nn2)cc1,0.045,0.78,0.017,,12.2,57.3,40.2,65.5,Activity (MDA-MB-231 [16]): Active
CCc1nc(N)nc(N)c1-c1ccc(-c2cn(CCCCCCCC(=O)NO)nn2)cc1,0.21,,0.021,Dose-dependent effect,21.4,83.3,,88.5,Activity (MDA-MB-231 [17]): 5.17%; Activity (MDA-MB-231 [18]): 1.63%; inhibition [19]: Active; inhibition [20]: inactive; Activity (MDA-MB-231 [21]): 24%; inhibition (Histone deacetylase 1 [22]): Active; inhibition [23]: Active; Activity (MDA-MB-231 [24]): 70.6%; inhibition [25]: Active; Activity (MDA-MB-231 [26]): 22.1%; Activity (MDA-MB-231 [27]): 66.8%; inhibition [9]: Dose-dependent effect
